Assays:
[1] = species on record: Canis familiaris; test: Intrinsic sympathomimetic activity (ISA, calculated as the percent of maximum change in heart rate (HR); assay type: functional, Canis lupus familiaris
Summary of the method: (§1)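 Same anesthetized, ventilated dog preparation with a pump-perfused left hind limb. An isoproterenol curve was run first. About 45 min later, once HR and HLPP had returned to control, cumulative iv doses of test compound in saline were given. ISA is the maximum HR or HLPP change produced by the compound, expressed as a percentage of the isoproterenol maximum.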

[2] = species on record: Canis familiaris; test: Intrinsic sympathomimetic activity (ISA), calculated as the percent of maximum change in hind limb perfusion pressure (HLPP); assay type: functional, Canis lupus familiaris, Hindlimb; summary of the method: as §1
[3] = test system: Canis familiaris; test: Effective dose required for the maximum heart rate in anesthetized dogs.; assay type: functional; settings: Canis lupus familiaris
Summary of the method: (§2)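 Anesthetized dogs on pentobarbital (20 mg/kg iv, then 2 mg/kg iv every 30 min), ventilated with 40% O2 in air. Left hind limb pump-perfused from the abdominal aorta, heparin 500 IU/kg iv. HR from a lead II ECG-driven cardiotachometer. Arterial pCO2 held at 34-42 mmHg and pH 7.35-7.43. Cumulative iv doses in saline. ED50 taken from dose-response curves of peak HR or HLPP change.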

[4] = test system: Canis familiaris; test: Effective dose required for the maximum hind limb perfusion pressure(HLPP) in anesthetized dogs.; assay type: functional; settings: Canis lupus familiaris, Hindlimb; summary of the method: as §2
[5] = species on record: Canis familiaris; test: Selectivity is expressed as the ratio of ED50 on hind limb perfusion pressure to the ED50 on heart rate; assay type: functional, Canis lupus familiaris
Summary of the method: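 Cardioselectivity is the ratio of ED50 for HLPP to ED50 for HR. Both come from cumulative iv dose-response curves in pentobarbital-anesthetized dogs with a pump-perfused hind limb and a cardiotachometer reading HR.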

| SMILES | ISA [1] | ISA [2] | ED50 [3] | ED50 [4] | Selectivity [5] |
| --- | --- | --- | --- | --- | --- |
| O=C(Cc1ccccc1)NCCNCC(O)COc1ccc(O)cc1.O=C(O)C(=O)O (centres undefined) | 40% | 40% | 0.027 µmol/kg | 0.09 µmol/kg | 3.3 |
| O=C(NCCNCC(O)COc1ccc(O)c(CO)c1)Nc1ccccc1.O=C(O)C(=O)O (centres undefined) | 42% | 32% | 0.045 µmol/kg | 0.112 µmol/kg | 2.5 |
| CC(C)C(=O)NCCNCC(O)COc1ccc(O)c(CO)c1.O=C(O)C(=O)O (centres undefined) | 26% | 30% | 0.043 µmol/kg | 0.27 µmol/kg | 6.3 |
| CC(C)NCC(O)COc1ccc(O)c(CO)c1.O=C(O)C(=O)O (centres undefined) | 44% | 55% | 0.067 µmol/kg | 0.098 µmol/kg | 1.5 |
| CC(C)C(=O)NCCNCC(O)c1cc(O)cc(O)c1.O=C(O)C(=O)O (centres undefined) | 89% | 100% | 0.035 µmol/kg | 0.105 µmol/kg | 3 |
| O=C(NCCNCC(O)COc1cccc(O)c1)Nc1ccccc1.O=C(O)C(=O)O (centres undefined) | 21% | 0% | 0.009 µmol/kg | > 1.5 µmol/kg | >170 |
| O=C(NCCNCC(O)COc1ccc(O)cc1)Nc1ccccc1.O=C(O)C(=O)O (centres undefined) | 52% | 45% | 0.058 µmol/kg | 0.165 µmol/kg | 2.8 |
| CC(C)C(=O)NCCNCC(O)COc1ccc(O)cc1.O=C(O)C(=O)O (centres undefined) | 30% | 40% | 0.02 µmol/kg | 0.078 µmol/kg | 3.9 |
| CC(C)C(=O)NCCNCC(O)COc1cccc(O)c1.O=C(O)C(=O)O (centres undefined) | 25% | 33% | 0.209 µmol/kg | 0.26 µmol/kg | 1.2 |
| CC(C)NCC(O)COc1cc(O)cc(O)c1.O=C(O)C(=O)O (centres undefined) | 32% | 25% | 0.012 µmol/kg | 0.012 µmol/kg | 1 |
| O=C(NCCNCC(O)c1ccc(O)c(O)c1)Nc1ccccc1.O=C(O)C(=O)O (centres undefined) | 100% | 100% | 0.0009 µmol/kg | 0.0054 µmol/kg | 6 |
| CC(C)NCC(O)COc1ccc(O)c(O)c1.O=C(O)C(=O)O (centres undefined) | 100% | 100% | 0.0012 µmol/kg | 0.0012 µmol/kg | 1 |
| CC(C)C(=O)NCCNCC(O)c1ccc(O)c(O)c1.O=C(O)C(=O)O (centres undefined) | 84% | 100% | 0.0025 µmol/kg | 0.006 µmol/kg | 2.4 |
| O=C(NCCNCC(O)c1cc(O)cc(O)c1)Nc1ccccc1.O=C(O)C(=O)O (centres undefined) | 80% | 100% | 0.755 µmol/kg | 0.755 µmol/kg | 1 |
| O=C(NCCNCC(O)COc1ccc(O)c(O)c1)Nc1ccccc1.O=C(O)C(=O)O (centres undefined) | 80% | 100% | 0.0041 µmol/kg | 0.1 µmol/kg | 24.4 |
| CC(C)C(=O)NCCNCC(O)c1ccc(O)c(CO)c1.O=C(O)C(=O)O (centres undefined) | 85% | 100% | 0.077 µmol/kg | 0.152 µmol/kg | 2 |
| O=C(NCCNCC(O)COc1cc(O)cc(O)c1)Nc1ccccc1.O=C(O)C(=O)O (centres undefined) | 28% | 0% | 0.041 µmol/kg | > 5.5 µmol/kg | >135 |
| CC(C)C(=O)NCCNCC(O)COc1cc(O)cc(O)c1.O=C(O)C(=O)O (centres undefined) | 19% | 18% | 0.019 µmol/kg | 0.016 µmol/kg | 0.8 |
| CC(C)C(=O)NCCNCC(O)c1cccc(O)c1.O=C(O)C(=O)O (centres undefined) | 75% | 75% | 0.038 µmol/kg | 0.132 µmol/kg | 3.5 |
| O=C(NCCNCC(O)c1ccc(O)cc1)Nc1ccccc1.O=C(O)C(=O)O (centres undefined) | 71% | 70% | 0.098 µmol/kg | 0.228 µmol/kg | 2.3 |
| CC(C)C(=O)NCCNCC(O)COc1ccc(O)c(O)c1.O=C(O)C(=O)O (centres undefined) | 100% | 100% | 0.0016 µmol/kg | 0.0016 µmol/kg | 1 |
| O=C(NCCNCC(O)c1ccc(O)c(CO)c1)Nc1ccccc1.O=C(O)C(=O)O (centres undefined) | 76% | 88% | 0.038 µmol/kg | 0.304 µmol/kg | 8 |
| CCN(CC)C(=O)NCCNCC(O)COc1ccc(O)cc1.O=C(O)C(=O)O (centres undefined) | 28% | 18% | 0.037 µmol/kg | 0.036 µmol/kg | 10 |

| SMILES | ISA [1] | ISA [2] | ED50 [3] | ED50 [4] | Selectivity [5] |
| --- | --- | --- | --- | --- | --- |
| COCCNC(=O)NCCNCC(O)COc1ccc(O)cc1.O=C(O)C(=O)O (centres undefined) | 74% | 58% | 0.021 µmol/kg | 0.052 µmol/kg | 2.5 |
| O=C(NCCO)NCCNCC(O)COc1ccc(O)cc1.O=C(O)C(=O)O (centres undefined) | 69% | 49% | 0.077 µmol/kg | 0.236 µmol/kg | 3.1 |
| CC(C)NC(=O)NCCNCC(O)COc1ccc(O)cc1.O=C(O)C(=O)O (centres undefined) | 60% | 26% | 0.235 µmol/kg | 0.193 µmol/kg | 0.8 |
| O=C(O)C(=O)O.O=S(=O)(NCCNCC(O)COc1ccc(O)cc1)c1ccccc1 (centres undefined) | 55% | 45% | 0.074 µmol/kg | 0.055 µmol/kg | 0.7 |
| COCCN(C)C(=O)NCCNCC(O)COc1ccc(O)cc1.O=C(O)C(=O)O (centres undefined) | 27% | 0% | 0.012 µmol/kg | > 3 µmol/kg | >250 |
| O=C(O)C(=O)O.O=S(=O)(NCCNCC(O)COc1ccc(O)cc1)Nc1ccccc1 (centres undefined) | 92% | 79% | 0.018 µmol/kg | 0.052 µmol/kg | 2.9 |
| CN(C)S(=O)(=O)NCCNCC(O)COc1ccc(O)cc1.O=C(O)C(=O)O (centres undefined) | 80% | 80% | 0.069 µmol/kg | 0.175 µmol/kg | 2.5 |
| CC(C)C(=O)NCCNCC(O)c1ccc(O)cc1.O=C(O)C(=O)O (centres undefined) | 90% | 82% | 0.056 µmol/kg | 0.071 µmol/kg | 1.3 |
| CN(C)C(=O)NCCNCC(O)COc1ccc(O)cc1.O=C(O)C(=O)O (centres undefined) | 29% | 0% | 0.024 µmol/kg | > 1 µmol/kg | >40 |
| CC(C)NCC(O)COc1cccc(O)c1.O=C(O)C(=O)O (centres undefined) | 57% | 33% | 0.018 µmol/kg | 0.067 µmol/kg | 3.7 |
| O=C(NCCNCC(O)c1cccc(O)c1)Nc1ccccc1.O=C(O)C(=O)O (centres undefined) | 42% | 55% | 0.143 µmol/kg | 0.286 µmol/kg | 2 |
| Cl.O=C(NCCNCC(O)COc1ccc(O)cc1)N(CCO)CCO (centres undefined) | 41% | 42% | 0.145 µmol/kg | 2.33 µmol/kg | 16 |
| CN(CCO)C(=O)NCCNCC(O)COc1ccc(O)cc1.Cl (centres undefined) | 43% | 48% | 0.037 µmol/kg | 1.17 µmol/kg | 33 |
| Cl.O=C(NCCNCC(O)COc1ccc(O)cc1)NCc1ccccc1 (centres undefined) | 80% | 70% | 0.019 µmol/kg | 0.081 µmol/kg | 4.3 |
| CC(C)NCC(O)c1ccc(O)c(CO)c1 (centres undefined) | 100% | 100% | 0.222 µmol/kg | 0.009 µmol/kg | 0.04 |
| NC(=O)NCCNCC(O)COc1ccc(O)cc1 (centres undefined) | 92% | 50% | 0.078 µmol/kg | 0.134 µmol/kg | 1.7 |
| CC(C)NCC(O)c1ccc(O)cc1 (centres undefined) [DETERENOL] | 88% | 55% | 0.01 µmol/kg | 0.077 µmol/kg | 7.7 |
| CC(C)NCC(O)c1ccc(O)c(O)c1 (centres undefined) [ISOPROTERENOL] | 100% | 100% | 0.0014 µmol/kg | 0.0008 µmol/kg | 0.5 |
| CC(C)NCC(O)c1cc(O)cc(O)c1 (centres undefined) [METAPROTERENOL] | 83% | 100% | 0.014 µmol/kg | 0.014 µmol/kg | 1 |
| CC(C)NCC(O)c1cccc(O)c1 (centres undefined) [METATEROL] | 100% | 100% | 0.071 µmol/kg | 0.138 µmol/kg | 1.9 |
| CC(C)NC[C@H](O)COc1ccc(O)cc1 [PRENALTEROL] | 56% | 31% | 0.031 µmol/kg | 0.006 µmol/kg | – |
| O=C(NCCNCC(O)COc1ccc(O)cc1)N1CCOCC1 (centres undefined) [XAMOTEROL] | 50% | 0% | 0.012 µmol/kg | > 3 µmol/kg | >250 |

— ChEMBL document CHEMBL1121799, “Beta-adrenoceptor stimulant properties of amidoalkylamino-substituted 1-aryl-2-ethanols and 1-(aryloxy)-2-propanols” (1981)
